{
  "source": "ChEMBL document CHEMBL1165947",
  "about": "“Synthesis and antitumor activity of 2,5-bis(3'-indolyl)-furans and 3,5-bis(3'-indolyl)-isoxazoles, nortopsentin analogues” (Bioorg Med Chem, 2010)",
  "key": {"[1]": {"test": "Cytotoxicity against human BXF 1218L cells after 4 days by modified propidium iodide staining-based fluorescence assay", "assay_type": "functional, cell-based", "conditions": "96 h", "procedure,_shortened": "(§1)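 Cells cultured in RPMI 1640 with 10% fetal calf serum and 0.1 mg/mL gentamicin at 37 °C, 5% CO2. Cells from exponential cultures were trypsinized and plated at 4.000-20.000 cells/well by line. After 24 h recovery, compounds were added at five log-spaced concentrations (highest 100 μg/mL) for 4 days. Proliferation was read as DNA content with aqueous propidium iodide (7 μg/ml), fluorescence ex 530/em 620 nm. Points were run in triplicate.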"}, "[2]": {"test": "Cytotoxicity against human MAXF 401NL cells after 4 days by modified propidium iodide staining-based fluorescence assay", "assay_type": "functional, cell-based", "conditions": "96 h", "procedure,_shortened": "as §1"}, "[3]": {"test": "Cytotoxicity against human LXFL 1121L cells after 4 days by modified propidium iodide staining-based fluorescence assay", "assay_type": "functional, cell-based", "conditions": "96 h", "procedure,_shortened": "as §1"}, "[4]": {"test": "Cytotoxicity against human 1752L cells after 4 days by modified propidium iodide staining-based fluorescence assay", "assay_type": "functional, cell-based", "conditions": "96 h", "procedure,_shortened": "as §1"}, "[5]": {"test_system": "UO-31", "test": "Growth inhibition of human UO31 cells", "assay_type": "functional", "procedure,_shortened": "(§2)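 Values come from the NCI in vitro disease-oriented human tumor cell screen. GI50 is the concentration giving 50% growth inhibition of tumor cells; pGI50 is its −log molar form.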"}, "[6]": {"test_system": "ACHN", "test": "Growth inhibition of human ACHN cells", "assay_type": "functional"}, "[7]": {"test_system": "K562", "test": "Growth inhibition of human K562 cells", "assay_type": "functional"}, "[8]": {"test_system": "NCI/ADR-RES", "test": "Growth inhibition of human NCI/ADR-RES cells", "assay_type": "functional", "procedure,_shortened": "as §2"}, "[9]": {"test_system": "HL-60(TB)", "test": "Growth inhibition of human HL-60(TB) cells", "assay_type": "functional", "procedure,_shortened": "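Values come from the NCI in vitro disease-oriented human tumour cell line screen, not from this lab's propidium iodide assay. GI50 is the concentration giving 50% inhibition of net cell growth, also reported as pGI50, the −log of that molar concentration.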"}, "[10]": {"test": "Cytotoxicity against human MEXF 462NL cells after 4 days by modified propidium iodide staining-based fluorescence assay", "assay_type": "functional, cell-based", "conditions": "96 h", "procedure,_shortened": "as §1"}, "[11]": {"test_system": "NCI-H460", "test": "Cytotoxicity against human H460 cells after 4 days by modified propidium iodide staining-based fluorescence assay", "assay_type": "functional, cell-based", "conditions": "NCI-H460, 96 h", "procedure,_shortened": "as §1"}, "[12]": {"test_system": "Malme-3M", "test": "Growth inhibition of human MALME-3M cells", "assay_type": "functional", "procedure,_shortened": "as §2"}, "[13]": {"test": "Cytotoxicity against human LXFA 629L cells after 4 days by modified propidium iodide staining-based fluorescence assay", "assay_type": "functional, cell-based", "conditions": "96 h", "procedure,_shortened": "as §1"}, "[14]": {"test_system": "NCI-H226", "test": "Growth inhibition of human NCI-H226 cells", "assay_type": "functional", "procedure,_shortened": "as §2"}, "[15]": {"test_system": "LOX IMVI", "test": "Growth inhibition of human LOXIMVI cells", "assay_type": "functional"}, "[16]": {"test_system": "HT-29", "test": "Cytotoxicity against human HT-29 cells after 4 days by modified propidium iodide staining-based fluorescence assay", "assay_type": "functional, cell-based", "conditions": "HT-29, 96 h", "procedure,_shortened": "as §1"}, "[17]": {"test_system": "IGROV-1", "test": "Growth inhibition of human IGROV1 cells", "assay_type": "functional"}, "[18]": {"test_system": "MCF7", "test": "Cytotoxicity against human MCF7 cells after 4 days by modified propidium iodide staining-based fluorescence assay", "assay_type": "functional, cell-based", "conditions": "MCF7, 96 h", "procedure,_shortened": "as §1"}, "[19]": {"test_system": "OVCAR-3", "test": "Cytotoxicity against human OVCAR-3 cells after 4 days by modified propidium iodide staining-based fluorescence assay", "assay_type": "functional, cell-based", "conditions": "OVCAR-3, 96 h", "procedure,_shortened": "as §1"}, "[20]": {"test_system": "UACC-257", "test": "Growth inhibition of human UACC257 cells", "assay_type": "functional", "procedure,_shortened": "as §2"}, "[21]": {"test_system": "CWR22R", "test": "Cytotoxicity against human 22Rv1 cells after 4 days by modified propidium iodide staining-based fluorescence assay", "assay_type": "functional, cell-based", "conditions": "22Rv1, 96 h", "procedure,_shortened": "as §1"}, "[22]": {"test": "Cytotoxicity against human 1781L cells after 4 days by modified propidium iodide staining-based fluorescence assay", "assay_type": "functional, cell-based", "conditions": "96 h", "procedure,_shortened": "as §1"}, "[23]": {"test_system": "M14", "test": "Growth inhibition of human M14 cells", "assay_type": "functional"}, "[24]": {"test_system": "MOLT-4", "test": "Growth inhibition of human MOLT4 cells", "assay_type": "functional", "procedure,_shortened": "as §2"}, "[25]": {"test_system": "SK-MEL-28", "test": "Growth inhibition of human SK-MEL-28 cells", "assay_type": "functional", "procedure,_shortened": "as §2"}, "[26]": {"test_system": "EKVX", "test": "Growth inhibition of human EKVX cells", "assay_type": "functional"}, "[27]": {"test_system": "RXF 393", "test": "Growth inhibition of human RXF393 cells", "assay_type": "functional", "procedure,_shortened": "as §2"}, "[28]": {"test_system": "DU-145", "test": "Growth inhibition of human DU145 cells", "assay_type": "functional"}, "[29]": {"test": "Cytotoxicity against human LXFA 526L cells after 4 days by modified propidium iodide staining-based fluorescence assay", "assay_type": "functional, cell-based", "conditions": "96 h", "procedure,_shortened": "as §1"}, "[30]": {"test_system": "MDA-MB-231", "test": "Growth inhibition of human MDA-MB-231 cells", "assay_type": "functional", "procedure,_shortened": "as §2"}, "[31]": {"test_system": "CAKI-1", "test": "Growth inhibition of human Caki1 cells", "assay_type": "functional"}, "[32]": {"test_system": "SK-MEL-5", "test": "Growth inhibition of human SK-MEL-5 cells", "assay_type": "functional", "procedure,_shortened": "as §2"}, "[33]": {"test": "Cytotoxicity against human MEXF 276L cells after 4 days by modified propidium iodide staining-based fluorescence assay", "assay_type": "functional, cell-based", "conditions": "MEXF276L, 96 h", "procedure,_shortened": "as §1"}, "[34]": {"test_system": "SF-268", "test": "Growth inhibition of human SF268 cells", "assay_type": "functional", "procedure,_shortened": "as §2"}, "[35]": {"test": "Cytotoxicity against human 1657L cells after 4 days by modified propidium iodide staining-based fluorescence assay", "assay_type": "functional, cell-based", "conditions": "96 h", "procedure,_shortened": "as §1"}, "[36]": {"test_system": "SNB-19", "test": "Growth inhibition of human SNB19 cells", "assay_type": "functional", "procedure,_shortened": "as §2"}, "[37]": {"test_system": "COLO 205", "test": "Growth inhibition of human COLO205 cells", "assay_type": "functional"}, "[38]": {"test_system": "OVCAR-4", "test": "Growth inhibition of human OVCAR4 cells", "assay_type": "functional", "procedure,_shortened": "as §2"}, "[39]": {"test_system": "CCRF-CEM", "test": "Growth inhibition of human CCRF-CEM cells", "assay_type": "functional"}, "[40]": {"test_system": "T47D", "test": "Growth inhibition of human T47D cells", "assay_type": "functional", "procedure,_shortened": "as §2"}, "[41]": {"test_system": "OVCAR-5", "test": "Growth inhibition of human OVCAR5 cells", "assay_type": "functional", "procedure,_shortened": "as §2"}, "[42]": {"test_system": "SF-268", "test": "Cytotoxicity against human SF268 cells after 4 days by modified propidium iodide staining-based fluorescence assay", "assay_type": "functional, cell-based", "conditions": "SF-268, 96 h", "procedure,_shortened": "as §1"}},
  "data": [
    {"smiles": "COc1ccc2c(c1)c(-c1ccc(-c3cn(C)c4ccc(OC)cc34)o1)cn2C", "values": [
      {"measurement": "IC50", "setting": "[1]", "value": 15.7, "unit": "µg/mL"},
      {"measurement": "IC50", "setting": "[2]", "value": 8.1, "unit": "µg/mL"},
      {"measurement": "IC50", "setting": "[3]", "value": 43.4, "unit": "µg/mL"},
      {"measurement": "IC50", "setting": "[4]", "value": 77.4, "unit": "µg/mL"},
      {"measurement": "GI50", "setting": "[5]", "value": 3.6, "unit": "µM"},
      {"measurement": "GI50", "setting": "[6]", "value": 3.74, "unit": "µM"},
      {"measurement": "GI50", "setting": "[7]", "value": 2.86, "unit": "µM"},
      {"measurement": "GI50", "setting": "[8]", "value": 2.37, "unit": "µM"},
      {"measurement": "GI50", "setting": "[9]", "value": 1.98, "unit": "µM"},
      {"measurement": "IC50", "setting": "[10]", "value": 12.5, "unit": "µg/mL"},
      {"measurement": "IC50", "setting": "[11]", "value": 22.2, "unit": "µg/mL"},
      {"measurement": "GI50", "setting": "[12]", "value": 52.8, "unit": "µM"},
      {"measurement": "IC50", "setting": "[13]", "value": 4.1, "unit": "µg/mL"},
      {"measurement": "GI50", "setting": "[14]", "value": 23.6, "unit": "µM"},
      {"measurement": "GI50", "setting": "[15]", "value": 10.4, "unit": "µM"},
      {"measurement": "IC50", "setting": "[16]", "value": "> 100", "unit": "µg/mL"},
      {"measurement": "GI50", "setting": "[17]", "value": 29.6, "unit": "µM"},
      {"measurement": "IC50", "setting": "[18]", "value": 6.2, "unit": "µg/mL"},
      {"measurement": "IC50", "setting": "[19]", "value": 4.2, "unit": "µg/mL"},
      {"measurement": "GI50", "setting": "[20]", "value": 27, "unit": "µM"},
      {"measurement": "IC50", "setting": "[21]", "value": 33.7, "unit": "µg/mL"},
      {"measurement": "IC50", "setting": "[22]", "value": 22, "unit": "µg/mL"},
      {"measurement": "GI50", "setting": "[23]", "value": 32.9, "unit": "µM"},
      {"measurement": "GI50", "setting": "[24]", "value": "> 100", "unit": "µM"},
      {"measurement": "GI50", "setting": "[25]", "value": 14, "unit": "µM"},
      {"measurement": "GI50", "setting": "[26]", "value": 5.48, "unit": "µM"},
      {"measurement": "GI50", "setting": "[27]", "value": 10.4, "unit": "µM"},
      {"measurement": "GI50", "setting": "[28]", "value": "> 100", "unit": "µM"},
      {"measurement": "IC50", "setting": "[29]", "value": 5.8, "unit": "µg/mL"},
      {"measurement": "GI50", "setting": "[30]", "value": 4.2, "unit": "µM"},
      {"measurement": "GI50", "setting": "[31]", "value": 17.1, "unit": "µM"},
      {"measurement": "GI50", "setting": "[32]", "value": 10.4, "unit": "µM"},
      {"measurement": "IC50", "setting": "[33]", "value": 3.8, "unit": "µg/mL"},
      {"measurement": "GI50", "setting": "[34]", "value": 9.25, "unit": "µM"},
      {"measurement": "IC50", "setting": "[35]", "value": "> 100", "unit": "µg/mL"},
      {"measurement": "GI50", "setting": "[36]", "value": 29.8, "unit": "µM"},
      {"measurement": "GI50", "setting": "[37]", "value": 5.13, "unit": "µM"},
      {"measurement": "GI50", "setting": "[38]", "value": 2.06, "unit": "µM"},
      {"measurement": "GI50", "setting": "[39]", "value": 6.46, "unit": "µM"},
      {"measurement": "GI50", "setting": "[40]", "value": 2.72, "unit": "µM"},
      {"measurement": "GI50", "setting": "[41]", "value": 2.79, "unit": "µM"},
      {"measurement": "IC50", "setting": "[42]", "value": 35.1, "unit": "µg/mL"}
    ]}
  ]
}
